Laboratory results: ChEMBL document CHEMBL1140842 (J Med Chem, 2008)
Converted amounts (≈) assume the structure as drawn. The source made the active and inactive calls. No cut-off for these calls is given here.

Legend:
CHO-K1 = test: Selectivity index, ratio of IC50 for CHOK1 cells to IC50 for human NPC-TW01 cells; format: functional
Summary of the method: (§1)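 Selectivity index taken as the ratio between IC50 in the normal line (HUV-EC-C or CHO-K1) and IC50 in NPC-TW01. Each IC50 came from a 72 h MTT assay, with final concentrations of 0.5 nM to […].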

[1] = Solubility in PBS buffer; format: physicochemical
NCI-H838 = test: Cytotoxicity against human NCI-H838 cells after 72 hrs by MTT assay; format: functional, cell-based; settings: NCI-H838, 72 h
Summary of the method: (§2)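 2 × 10⁴ cells/well seeded 12 h before dosing; serial dilutions added at final 0.5 nM to […] for 72 h. Medium then replaced, MTT (5 mg/mL stock, 10 µL) added for 4 h at 37 °C, formazan dissolved in DMSO, absorbance read at 570 nm. Viability plotted against untreated control; IC50 = 50% growth inhibition. Means of at least three independent experiments.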

[2] = Cytotoxicity against human Hep3B cells after 72 hrs by MTT assay; format: functional, cell-based, Hep 3B2
A498 = test: Cytotoxicity against human A498 cells after 72 hrs by MTT assay; format: functional, cell-based; settings: A498, 72 h
[3] = Cytotoxicity against human MES-SA cells after 72 hrs by MTT assay; format: functional, cell-based; summary of the method: as §2
HCT-116 = test: Cytotoxicity against human HCT116 cells after 72 hrs by MTT assay; format: functional, cell-based; settings: HCT-116, 72 h; summary of the method: as §2
[4] = Cytotoxicity against human NPC-TW01 cells after 72 hrs by MTT assay; format: functional, cell-based; settings: NPC-TW01, 72 h
Summary of the method: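 2 × 10⁴ cells/well seeded 12 h before dosing; serial dilutions added at final 0.5 nM to […] for 72 h. Medium then replaced, MTT (5 mg/mL stock, 10 µL) added for 4 h at 37 °C, formazan dissolved in DMSO, absorbance read at 570 nm. Means of at least three independent experiments.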

MKN-45 = test: Cytotoxicity against human MKN45 cells after 72 hrs by MTT assay; format: functional, cell-based; settings: MKN-45, 72 h
HUVEC [5] = test: Cytotoxicity against HUVEC cells after 72 hrs by MTT assay; format: cell-based; settings: Homo sapiens
[6] = Cytotoxicity against CHOK1 cells after 72 hrs by MTT assay; format: cell-based; settings: Cricetulus griseus, CHO-K1, 72 h
HUVEC [7] = test: Selectivity index, ratio of IC50 for HUVEC cells to IC50 for human NPC-TW01 cells; format: functional; summary of the method: as §1
NPC-TW01 [8] = test: Induction of apoptosis in human NPC-TW01 cells assessed as chromosomal condensation by fluorescence microscopy; format: functional, cell-based
Summary of the method: (§3)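 NPC-TW01 cells grown on coverslips and exposed to compound at 1 µM for 24 h, washed in PBS, then fixed in 4% paraformaldehyde. For tubulin, cells were permeabilized (0.1% Triton X-100), blocked (0.1% BSA), and incubated 45 min at room temperature with anti-β-tubulin (1:200), followed by PE-goat anti-mouse IgG (1:100). For chromosomes, cells were stained with Hoechst 33258. Imaged by laser-scanning confocal microscopy.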

NPC-TW01 [9] = test: Induction of morphological changes in human NPC-TW01 cells assessed as microtubule aggregation around nuclei at 1 uM by confocal microscopy; format: functional, cell-based; summary of the method: as §3

Row | SMILES | Selectivity Index (CHO-K1) | solubility [1] [µg/mL] | IC50 (NCI-H838) [nM] | IC50 [2] [nM] | IC50 (A498) [nM] | IC50 [3] [nM] | IC50 (HCT-116) [nM] | IC50 [4] [nM] | IC50 (MKN-45) [nM] | IC50 (HUVEC [5]) [nM] | IC50 [6] [nM] | Selectivity Index (HUVEC [7]) | Activity (NPC-TW01 [8]) | Activity (NPC-TW01 [9])
1 | CO[C@@H]1O[C@H](CO)[C@@H](O)[C@H](O)[C@H]1OCCCC(=O)O[C@@H](C(=O)O[C@H]1C[C@@]2(O)[C@@H](OC(=O)c3ccccc3)[C@@H]3[C@]4(OC(C)=O)CO[C@@H]4C[C@H](O)[C@@]3(C)C(=O)[C@H](OC(C)=O)C(=C1C)C2(C)C)[C@@H](NC(=O)c1ccccc1)c1ccccc1 | > 780 | 80 (≈ 71.7 µM) | 374 | > 100000 | > 100000 | 174 | 480 | 78 | > 100000 | > 100000 | > 100000 | > 780 | – | –
2 | CO[C@@H]1O[C@H](CO)[C@@H](O)[C@H](O)[C@H]1OC(=O)CCC(=O)O[C@@H](C(=O)O[C@H]1C[C@@]2(O)[C@@H](OC(=O)c3ccccc3)[C@@H]3[C@]4(OC(C)=O)CO[C@@H]4C[C@H](O)[C@@]3(C)C(=O)[C@H](OC(C)=O)C(=C1C)C2(C)C)[C@@H](NC(=O)c1ccccc1)c1ccccc1 | > 250 | 53 (≈ 46.9 µM) | 82 | 100000 | > 100000 | 82 | 100 | 25 | > 100000 | > 100000 | > 100000 | > 250 | Active | Active
3 | CO[C@@H]1O[C@H](C(=O)O)[C@@H](O)[C@H](O)[C@H]1OC(=O)CCC(=O)O[C@@H](C(=O)O[C@H]1C[C@@]2(O)[C@@H](OC(=O)c3ccccc3)[C@@H]3[C@]4(OC(C)=O)CO[C@@H]4C[C@H](O)[C@@]3(C)C(=O)[C@H](OC(C)=O)C(=C1C)C2(C)C)[C@@H](NC(=O)c1ccccc1)c1ccccc1 | > 670 | 104 (≈ 90.9 µM) | 267 | > 100000 | > 100000 | 95 | 452 | 67 | > 100000 | > 100000 | > 100000 | > 670 | – | –
4 | CC(=O)O[C@H]1C(=O)[C@@]2(C)[C@H]([C@H](OC(=O)c3ccccc3)[C@]3(O)C[C@H](OC(=O)[C@H](O)[C@@H](NC(=O)c4ccccc4)c4ccccc4)C(C)=C1C3(C)C)[C@]1(OC(C)=O)CO[C@@H]1C[C@@H]2O [PACLITAXEL] | – | < 0.4 | 26 | 7260 | 8810 | 8 | 61 | – | 89100 | 5140 | 16000 | – | – | –
5 | CO[C@@H]1O[C@H](C(=O)O)[C@@H](O)[C@H](O)[C@H]1OCCCC(=O)O[C@@H](C(=O)O[C@H]1C[C@@]2(O)[C@@H](OC(=O)c3ccccc3)[C@@H]3[C@]4(OC(C)=O)CO[C@@H]4C[C@H](O)[C@@]3(C)C(=O)[C@H](OC(C)=O)C(=C1C)C2(C)C)[C@@H](NC(=O)c1ccccc1)c1ccccc1 | 2790 | 137 (≈ 121 µM) | 181 | > 100000 | > 100000 | 201 | 469 | 67 | > 100000 | 44000 | 24000 | 1520 | – | –
